Results published in ChEMBL document CHEMBL5653618 (ACS Med Chem Lett, 2010).
pIC50: −log10 of the molar value. One block for each compound: values may come before it. Activity calls are given as the source filed them. The calls are words filed in the database; no cut-off is given here.

Tests used:
[1] = Clearance in monkey at 0.1 mg/kg, iv by HPLC/MS/MS analysis; type: ADME, organism-based, Macaca mulatta; conditions: rhesus monkey, in vivo
[2] = organism: Homo sapiens; assay: Inhibition of Akt phosphorylation at T308 residue (unknown origin) by cell based analysis
[3] = Clearance in rat at 0.4 mg/kg, iv by HPLC/MS/MS analysis; type: ADME, organism-based; conditions: in vivo
[4] = tested on: BT-474; assay: Induction of cell cycle arrest in human BT-474 cells assessed as accumulation in G1 phase; type: functional, cell-based
[5] = target: DNA-dependent protein kinase catalytic subunit (Homo sapiens, UniProt P78527); assay: Inhibition of DNA-PK (unknown origin)
[6] = Dose normalized AUC in mouse at 2.6 mg/kg, po by HPLC/MS/MS analysis; type: ADME, organism-based; conditions: in vivo
[7] = Half life in dog at 0.1 mg/kg, iv by HPLC/MS/MS analysis; type: ADME, organism-based, Canis lupus familiaris; conditions: in vivo
[8] = tested on: T47D; assay: Antiproliferative activity against human T47D cells assessed as inhibition of cell growth measured after 72 hrs by CellTiter-Glo assay; type: functional, cell-based
[9] = tested on: BT-474; assay: Antitumor activity against human BT-474 cells xenografted in po dosed mouse assessed as tumor growth inhibition administered 5 times a week for 3 weeks; type: functional, organism-based; conditions: dose 0.3-3 mg/kg
[10] = Clearance in mouse at 0.6 mg/kg, iv by HPLC/MS/MS analysis; type: ADME, organism-based; conditions: in vivo
[11] = Dose normalized AUC in rat at 2.1 mg/kg, po measured upto 24 hrs by HPLC/MS/MS analysis; type: ADME, organism-based; conditions: in vivo
[12] = target: Cytochrome P450 3A4 (Homo sapiens, UniProt P08684); assay: Inhibition of CYP3A4 (unknown origin)
Cytochrome P450 3A4, sequence (P08684 whole entry): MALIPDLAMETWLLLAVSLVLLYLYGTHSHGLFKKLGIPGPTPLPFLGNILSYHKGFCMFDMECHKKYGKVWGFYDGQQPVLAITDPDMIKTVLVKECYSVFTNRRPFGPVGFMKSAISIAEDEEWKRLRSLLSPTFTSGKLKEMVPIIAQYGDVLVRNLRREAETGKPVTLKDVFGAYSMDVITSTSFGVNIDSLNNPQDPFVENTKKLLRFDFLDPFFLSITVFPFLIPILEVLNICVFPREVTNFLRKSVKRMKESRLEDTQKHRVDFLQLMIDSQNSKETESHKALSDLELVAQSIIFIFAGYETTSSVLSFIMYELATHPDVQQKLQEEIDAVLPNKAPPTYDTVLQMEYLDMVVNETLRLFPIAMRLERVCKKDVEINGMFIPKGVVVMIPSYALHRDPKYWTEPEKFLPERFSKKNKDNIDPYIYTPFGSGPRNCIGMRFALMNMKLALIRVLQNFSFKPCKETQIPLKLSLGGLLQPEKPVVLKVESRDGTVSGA

[13] = tested on: BT-474; assay: Antitumor activity against human BT-474 cells xenografted in mouse assessed as decrease in pAKT level at 300 microg/kg, po measured after 4 hrs; type: functional; parameters: scale not given: the % may be the effect or the level left; conditions: dose 300 µg/kg
In short: (§1)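 Mice bearing BT474 human tumour xenografts got one oral dose of 300 μg/kg. Tumour pAKT was read as the pAKT/total AKT ratio and compared with control. Sampling ran over a 24 h time course.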

[14] = Clearance in dog at 0.1 mg/kg, iv by HPLC/MS/MS analysis; type: ADME, organism-based, Canis lupus familiaris; conditions: in vivo
[15] = Dose normalized AUC in monkey at 0.6 mg/kg, po by HPLC/MS/MS analysis; type: ADME, organism-based, Macaca mulatta; conditions: rhesus monkey, in vivo
[16] = Volume of distribution at steady state in mouse at 0.6 mg/kg, iv by HPLC/MS/MS analysis; type: ADME, organism-based; conditions: in vivo, read-out: Vdss
[17] = Volume of distribution at steady state in monkey at 0.1 mg/kg, iv by HPLC/MS/MS analysis; type: ADME, organism-based, Macaca mulatta; conditions: rhesus monkey, in vivo, read-out: Vdss
[18] = tested on: BT-474; assay: Antitumor activity against human BT-474 cells xenografted in mouse assessed as decrease in pAKT level at 300 microg/kg, po measured after 2 hrs; type: functional; parameters: scale not given: the % may be the effect or the level left; conditions: dose 300 µg/kg; in short: as §1
[19] = Oral bioavailability in monkey at 0.6 mg/kg by HPLC/MS/MS analysis; type: ADME, organism-based, Macaca mulatta; conditions: rhesus monkey, in vivo
[20] = target: Cytochrome P450 2C19 (Homo sapiens, UniProt P33261); assay: Inhibition of CYP2C19 (unknown origin)
Cytochrome P450 2C19, sequence (P33261 whole entry): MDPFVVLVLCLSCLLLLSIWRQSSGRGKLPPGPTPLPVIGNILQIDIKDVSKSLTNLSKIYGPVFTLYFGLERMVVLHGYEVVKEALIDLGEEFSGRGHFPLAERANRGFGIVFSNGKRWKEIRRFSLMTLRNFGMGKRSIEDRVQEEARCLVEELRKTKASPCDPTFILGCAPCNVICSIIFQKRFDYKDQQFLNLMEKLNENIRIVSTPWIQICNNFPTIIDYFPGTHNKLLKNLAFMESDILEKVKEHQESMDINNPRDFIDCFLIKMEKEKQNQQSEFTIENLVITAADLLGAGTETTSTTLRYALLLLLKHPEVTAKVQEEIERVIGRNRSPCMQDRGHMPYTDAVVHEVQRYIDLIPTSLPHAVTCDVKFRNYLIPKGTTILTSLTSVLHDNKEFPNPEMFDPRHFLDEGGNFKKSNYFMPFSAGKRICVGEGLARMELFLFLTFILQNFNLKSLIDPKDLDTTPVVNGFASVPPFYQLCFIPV

[21] = Half life in rat at 0.4 mg/kg, iv by HPLC/MS/MS analysis; type: ADME, organism-based; conditions: in vivo
[22] = target: T1, Cytochrome P450 1A2 (Homo sapiens, UniProt P05177); assay: Inhibition of CYP1A2 (unknown origin)
T1 sequence (P05177 whole entry): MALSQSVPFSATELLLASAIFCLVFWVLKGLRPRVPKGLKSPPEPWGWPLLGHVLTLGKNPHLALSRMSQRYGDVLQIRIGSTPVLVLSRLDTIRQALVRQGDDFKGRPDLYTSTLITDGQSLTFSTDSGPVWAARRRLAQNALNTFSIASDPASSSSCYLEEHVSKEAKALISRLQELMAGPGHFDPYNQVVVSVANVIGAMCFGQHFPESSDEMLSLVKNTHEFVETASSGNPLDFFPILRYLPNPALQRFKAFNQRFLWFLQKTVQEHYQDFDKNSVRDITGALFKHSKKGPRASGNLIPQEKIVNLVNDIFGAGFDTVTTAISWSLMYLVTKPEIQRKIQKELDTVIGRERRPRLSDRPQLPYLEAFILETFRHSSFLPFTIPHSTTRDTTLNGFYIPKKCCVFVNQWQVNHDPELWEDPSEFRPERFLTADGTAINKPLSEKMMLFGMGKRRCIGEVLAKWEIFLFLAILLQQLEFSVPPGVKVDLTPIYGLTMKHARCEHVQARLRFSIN

[23] = Oral bioavailability in dog at 0.5 mg/kg by HPLC/MS/MS analysis; type: ADME, organism-based, Canis lupus familiaris; conditions: in vivo
[24] = Toxicity in mouse xenografted with human BT-474 cells assessed as tolerability at 3 mg/kg, po administered 5 times a week for 3 weeks; type: organism-based; conditions: in vivo, 504 h
[25] = Dose normalized AUC in dog at 0.5 mg/kg, po by HPLC/MS/MS analysis; type: ADME, organism-based, Canis lupus familiaris; conditions: in vivo
[26] = target: Cytochrome P450 2C9 (Homo sapiens, UniProt P11712); assay: Inhibition of CYP2C9 (unknown origin)
Cytochrome P450 2C9, sequence (P11712 whole entry): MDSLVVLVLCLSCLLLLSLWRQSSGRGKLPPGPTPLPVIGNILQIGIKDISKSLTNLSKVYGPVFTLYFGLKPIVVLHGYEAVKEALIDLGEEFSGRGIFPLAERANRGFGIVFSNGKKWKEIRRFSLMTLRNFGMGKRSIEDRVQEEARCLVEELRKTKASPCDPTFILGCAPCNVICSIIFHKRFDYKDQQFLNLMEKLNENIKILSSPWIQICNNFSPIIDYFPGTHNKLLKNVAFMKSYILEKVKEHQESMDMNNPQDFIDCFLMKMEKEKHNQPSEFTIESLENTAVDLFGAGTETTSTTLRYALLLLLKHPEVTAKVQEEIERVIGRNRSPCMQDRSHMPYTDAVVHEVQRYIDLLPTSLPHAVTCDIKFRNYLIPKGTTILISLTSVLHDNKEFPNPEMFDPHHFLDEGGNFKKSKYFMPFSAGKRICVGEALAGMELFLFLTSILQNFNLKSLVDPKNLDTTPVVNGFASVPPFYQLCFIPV

[27] = Volume of distribution at steady state in rat at 0.4 mg/kg, iv by HPLC/MS/MS analysis; type: ADME, organism-based; conditions: in vivo, read-out: Vdss
[28] = organism: Homo sapiens; assay: Inhibition of p70S6K (unknown origin)
[29] = tested on: T47D; assay: Induction of cell cycle arrest in human T47D cells assessed as accumulation in G1 phase; type: functional, cell-based
[30] = Volume of distribution at steady state in dog at 0.1 mg/kg, iv by HPLC/MS/MS analysis; type: ADME, organism-based, Canis lupus familiaris; conditions: in vivo, read-out: Vdss
[31] = Oral bioavailability in mouse at 2.6 mg/kg by HPLC/MS/MS analysis; type: ADME, organism-based; conditions: in vivo
[32] = target: Cytochrome P450 2D6 (Homo sapiens, UniProt P10635); assay: Inhibition of CYP2D6 (unknown origin)
Cytochrome P450 2D6, sequence (P10635 whole entry): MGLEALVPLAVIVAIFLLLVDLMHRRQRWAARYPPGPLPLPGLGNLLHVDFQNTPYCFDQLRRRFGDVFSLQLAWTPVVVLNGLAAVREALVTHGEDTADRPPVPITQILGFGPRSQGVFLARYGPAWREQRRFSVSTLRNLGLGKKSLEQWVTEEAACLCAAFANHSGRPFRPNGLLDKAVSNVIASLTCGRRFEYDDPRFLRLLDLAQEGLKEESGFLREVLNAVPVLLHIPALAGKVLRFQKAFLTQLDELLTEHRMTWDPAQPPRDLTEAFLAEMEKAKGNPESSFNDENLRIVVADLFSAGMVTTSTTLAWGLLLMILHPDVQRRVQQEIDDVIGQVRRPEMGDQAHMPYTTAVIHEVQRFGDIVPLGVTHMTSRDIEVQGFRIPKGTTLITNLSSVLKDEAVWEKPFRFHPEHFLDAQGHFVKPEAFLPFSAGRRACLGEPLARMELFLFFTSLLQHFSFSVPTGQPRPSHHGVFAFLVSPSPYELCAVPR

[33] = tested on: BT-474; assay: Antitumor activity against human BT-474 cells xenografted in mouse assessed as decrease in pAKT level at 300 microg/kg, po measured after 6 hrs; type: functional; parameters: scale not given: the % may be the effect or the level left; conditions: dose 300 µg/kg; in short: as §1
[34] = Half life in mouse at 0.6 mg/kg, iv by HPLC/MS/MS analysis; type: ADME, organism-based; conditions: in vivo
[35] = tested on: BT-474; assay: Antiproliferative activity against human BT-474 cells assessed as inhibition of cell growth measured after 72 hrs by CellTiter-Glo assay; type: functional, cell-based; conditions: BT-474, 72 h
[36] = Half life in monkey at 0.1 mg/kg, iv by HPLC/MS/MS analysis; type: ADME, organism-based, Macaca mulatta; conditions: rhesus monkey, in vivo
[37] = Oral bioavailability in rat at 2.1 mg/kg by HPLC/MS/MS analysis; type: ADME, organism-based; conditions: in vivo
[38] = tested on: BT-474; assay: Antitumor activity against human BT-474 cells xenografted in mouse assessed as decrease in pAKT level at 300 microg/kg, po measured after 1 hr; type: functional; parameters: scale not given: the % may be the effect or the level left; conditions: dose 300 µg/kg; in short: as §1
[39] = tested on: BT-474; assay: Antitumor activity against human BT-474 cells xenografted in mouse assessed as decrease in pAKT level at 300 microg/kg, po measured after 10 hrs; type: functional; parameters: scale not given: the % may be the effect or the level left; conditions: dose 300 µg/kg; in short: as §1
[40] = Inhibition of Akt phosphorylation at S473 residue in human T47D cells by cell based assay
In short: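 Cellular mechanistic assay in T47D and BT474 cancer cells measuring loss of intracellular AKT phosphorylation at S473.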

[41] = Inhibition of Akt phosphorylation at S473 residue (unknown origin) by cell based analysis; conditions: Homo sapiens
[42] = Aqueous solubility of compound; type: physicochemical; conditions: buffer
[43] = target: Phosphatidylinositol 4,5-bisphosphate 3-kinase catalytic subunit alpha isoform (Homo sapiens, UniProt P42336); assay: Inhibition of PI3Kalpha (unknown origin) using PIP2 as substrate preincubated for 15 mins followed by substrate addition and measured after 1 hr in presence of ATP by HTRF assay
Phosphatidylinositol 4,5-bisphosphate 3-kinase catalytic subunit alpha isoform, sequence (P42336 whole entry, canonical isoform): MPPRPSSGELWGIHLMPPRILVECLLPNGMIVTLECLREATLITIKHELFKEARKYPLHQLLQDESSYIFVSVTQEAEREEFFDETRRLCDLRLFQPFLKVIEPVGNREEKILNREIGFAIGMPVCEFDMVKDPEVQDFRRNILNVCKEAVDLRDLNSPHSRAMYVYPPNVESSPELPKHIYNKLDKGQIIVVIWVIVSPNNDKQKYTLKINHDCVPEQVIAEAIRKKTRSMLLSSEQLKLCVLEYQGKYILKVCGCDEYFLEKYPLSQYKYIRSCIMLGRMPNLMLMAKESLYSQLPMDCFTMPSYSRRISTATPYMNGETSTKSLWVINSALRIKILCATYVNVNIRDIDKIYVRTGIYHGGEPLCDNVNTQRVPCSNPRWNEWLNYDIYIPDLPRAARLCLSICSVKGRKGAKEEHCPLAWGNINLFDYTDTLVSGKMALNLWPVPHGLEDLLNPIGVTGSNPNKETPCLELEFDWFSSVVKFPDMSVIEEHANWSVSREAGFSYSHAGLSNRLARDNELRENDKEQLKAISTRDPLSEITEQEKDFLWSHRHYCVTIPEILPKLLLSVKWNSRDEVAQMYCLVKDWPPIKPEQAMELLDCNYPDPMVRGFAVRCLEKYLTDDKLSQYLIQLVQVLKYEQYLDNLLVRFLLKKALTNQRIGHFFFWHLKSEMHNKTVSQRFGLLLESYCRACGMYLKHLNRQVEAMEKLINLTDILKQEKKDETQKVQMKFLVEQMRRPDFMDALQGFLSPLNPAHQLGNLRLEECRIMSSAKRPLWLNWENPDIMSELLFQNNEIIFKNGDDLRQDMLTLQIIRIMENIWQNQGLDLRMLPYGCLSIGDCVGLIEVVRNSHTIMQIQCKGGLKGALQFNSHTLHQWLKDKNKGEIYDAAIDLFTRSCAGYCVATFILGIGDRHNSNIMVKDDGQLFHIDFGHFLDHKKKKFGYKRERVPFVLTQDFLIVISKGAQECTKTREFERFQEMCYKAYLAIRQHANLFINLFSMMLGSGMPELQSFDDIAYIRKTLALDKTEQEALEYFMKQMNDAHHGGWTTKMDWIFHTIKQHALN

Structure (SMILES): COc1ncc(-c2ccc3nccc(-c4ccnnc4)c3c2)cc1NS(=O)(=O)c1ccc(F)cc1F [OMIPALISIB]
clearance [1]: 3.6 mL/min/kg
inhibition [2]: Active
clearance [3]: 2.3 mL/min/kg
Activity [4]: Active
pIC50 [5]: 9.55
AUC/dose [6]: 1100 ng·h/mL/mg/kg
half-life [7]: 1.3 h
pIC50 [8]: 8.52
Activity [9]: Dose-Dependent Effect
clearance [10]: 10 mL/min/kg
AUC/dose [11]: 6100 ng·h/mL/mg/kg
pIC50 [12]: < 4.60
Activity [13]: 79%
clearance [14]: 5.8 mL/min/kg
AUC/dose [15]: 2300 ng·h/mL/mg/kg
Vd [16]: 1 L/kg
Vd [17]: 0.8 L/kg
Activity [18]: 93%
bioavailability [19]: 49%
pIC50 [20]: < 4.60
half-life [21]: 6.2 h
pIC50 [22]: < 4.60
bioavailability [23]: 80%
Activity [24]: Non-Toxic
AUC/dose [25]: 2400 ng·h/mL/mg/kg
pIC50 [26]: < 4.60
Vd [27]: 1.1 L/kg
inhibition [28]: Active
Activity [29]: Active
Vd [30]: 0.7 L/kg
bioavailability [31]: 100%
pIC50 [32]: < 4.60
Activity [33]: 47%
half-life [34]: 2.1 h
pIC50 [35]: 8.62
half-life [36]: 3.5 h
bioavailability [37]: 81%
Activity [38]: 98%
Activity [39]: 46%
pIC50 [40]: 9.39

Structure (SMILES): Nc1ncc(-c2ccc3nccc(-c4ccncc4)c3c2)cc1S(N)(=O)=O
pIC50 [41]: 7.31
solubility [42]: Soluble
pIC50 [43]: 8.00

Structure (SMILES): Nc1ncc(-c2ccc3nccc(-c4ccncc4)c3c2)cc1S(=O)(=O)Nc1ccc(F)cc1F
pIC50 [41]: 7.20
AUC/dose [11]: 250 ng·h/mL/mg/kg
pIC50 [43]: 9.00

Structure (SMILES): O=S(=O)(Nc1ccc(F)cc1F)c1cncc(-c2ccc3nccc(-c4ccncc4)c3c2)c1
pIC50 [41]: 7.35
AUC/dose [11]: 920 ng·h/mL/mg/kg
pIC50 [43]: 9.00

Structure (SMILES): O=C1NC(=O)/C(=C/c2ccc3nccc(-c4ccncc4)c3c2)S1 [GSK-1059615]
pIC50 [41]: 7.40
pIC50 [43]: 8.70

Structure (SMILES): O=S(=O)(Nc1cncc(-c2ccc3nccc(-c4ccncc4)c3c2)c1)c1ccc(F)cc1F
pIC50 [41]: 8.15
AUC/dose [11]: 1100 ng·h/mL/mg/kg
pIC50 [43]: 10.00

Other lines, results leading:

pIC50 [41]: 5.09
pIC50 [43]: 5.74
Structure (SMILES): c1ccc(-c2ccc3nccc(-c4ccncc4)c3c2)cc1

pIC50 [41]: 5.57
pIC50 [43]: 7.14
Structure (SMILES): c1cc(-c2ccnc3ccc(-c4ccc5[nH]ncc5c4)cc23)ccn1

pIC50 [41]: < 4.53
pIC50 [43]: 6.59
Structure (SMILES): c1cncc(-c2ccc3nccc(-c4ccncc4)c3c2)c1

pIC50 [41]: 7.12
solubility [42]: Insoluble
pIC50 [43]: 8.15
Structure (SMILES): c1cc(-c2ccnc3ccc(-c4cnc5[nH]ncc5c4)cc23)ccn1
